High-throughput results deposited in PubChem BioAssay by several laboratories.
MC4R antag cAMP – human MC4R antagonism in cAMP assay; inhibition, % at 6.5 µM; MC4R-expressing cells, MTII-stimulated cAMP, LANCE TR-FRET; P32245; 360,000 tested, 0.48% active;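 active = inhibition above its plate's cutoff, the mean of tested wells on that plate plus 3 SD, cut at about 29% in these data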
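Test system: U2OS cells stably expressing human melanocortin 4 receptor (MC4R); also added: Melanotan II challenge; compound: 6.5 µM single dose; timing: 30-min compound preincubation, 1-h Melanotan II challenge, 1-h detection, room temperature; signal: Eu-cAMP/anti-cAMP TR-FRET, emission 671 nm; repeats: one well per compound, no replicates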
MC4R ag barr – human MC4R agonism via beta-arrestin; P32245; U2OS MC4R beta-arrestin complementation, luminescence; percent of melanotan II response, DMSO zero; activation, % at 8.9 µM; 360,000 tested, 0.98% active;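 active = activation above a per-plate cutoff, the mean activation of sample wells on that plate plus 3 SD, cut at about 8% in these data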
Beta2AR agonist – human beta-2 adrenergic receptor agonism by FAP; P07550; Am2.2-beta2AR cells, FAP receptor internalization, flow cytometry; response, % (concentration not given with the values); 340,000 tested, 0.43% active; AID 504454;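 active = response above a set limit, near 3 SD of response in nonfluorescent compounds, cut at about 42% in these data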
Target sequence (P07550 whole entry, looked up): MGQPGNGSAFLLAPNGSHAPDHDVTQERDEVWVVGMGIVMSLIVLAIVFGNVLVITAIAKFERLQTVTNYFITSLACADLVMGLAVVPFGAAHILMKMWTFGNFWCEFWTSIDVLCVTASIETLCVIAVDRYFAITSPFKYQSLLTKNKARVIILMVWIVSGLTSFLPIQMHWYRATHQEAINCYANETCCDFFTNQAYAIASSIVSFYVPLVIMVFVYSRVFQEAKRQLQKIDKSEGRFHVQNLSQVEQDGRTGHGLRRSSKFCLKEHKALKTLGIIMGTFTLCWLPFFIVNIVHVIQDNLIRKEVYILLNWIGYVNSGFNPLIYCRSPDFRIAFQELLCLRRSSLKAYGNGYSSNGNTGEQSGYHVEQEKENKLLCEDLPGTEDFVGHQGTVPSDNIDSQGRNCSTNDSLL
HTR2A ag – mouse HTR2A agonism via beta-arrestin recruitment; P35363; CHO-K1 mHTR2A beta-arrestin complementation, luminescence; percent of 30 µM serotonin response; activation, % at 7.6 µM; 360,000 tested, 0.66% active; AID 624169;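 active = activation above a run cutoff, the mean activation of all tested compounds plus 3 SD, cut at about 14% in these data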
TAAR1 antag – human TAAR1 antagonism | Q96RJ0 | CHO RD-HGA16 TAAR1, Fluo-8 calcium fluorescence, antagonist | inhibition, % at 3 µM | 360,000 tested, 1.5% active;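 active = inhibition above a per-plate cutoff, the mean inhibition of test compounds on that plate plus 3 SD, cut at about 49% in these data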
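Test system – hTAAR1-expressing CHO RD-HGA16 cells, Gα16-coupled · Also added – β-PEA at EC80 concentration, post-compound challenge · Compound – 3 µM, single point · Incubation – dye loading 75 min at 37 °C, then 30 min room temperature · Measured by – Fluo-8 intracellular calcium dye fluorescence, real-time kinetic reads · Benchmarks – vehicle and agonist controls · Replicates – singlicate, one well per test compound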
TAAR1 agonist – human TAAR1 agonism; activation, % at 3 µM; 360,000 tested, 0.99% active; Q96RJ0; CHO RD-HGA16 TAAR1, Fluo-8 calcium fluorescence; vehicle wells 0%, saturating PEA agonist 100%; AID 624467;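 active = activation above the mean activation of all test compounds in the run plus 3 SD, cut at about 38% in these data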
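Benchmarks: low control DMSO, high control PEA (EC100); System: CHO RD-HGA16 cells carrying human TAAR1 plus Gα16; Detection: Fluo-8 fluorescence, 5 s baseline then 140 s kinetic read; Schedule: 17-24 h plating, Fluo-8 75 min 37 °C, 30 min RT; Read-out basis: % activation from peak over basal fluorescence ratio, DMSO-to-PEA scaled.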
U2OS cAMP counter – nonselective cAMP signaling inhibitor, MC4R antagonist counter-screen | shares compounds with MC4R antag cAMP | parental U2OS, forskolin cAMP, LANCE TR-FRET | inhibition, % at 6.5 µM | 1,600 tested, 26% active;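 active = mean inhibition over triplicates above the low-control well mean plus 3 SD, set per campaign, cut at about 13% in these data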;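 also: signal is single emission at 671 nm which falls as cellular cAMP rises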
MC4R cAMP antag – human MC4R cAMP antagonism confirmation. shares compounds with MC4R antag cAMP. MC4R-expressing cells, MTII-stimulated cAMP, TR-FRET. inhibition, % at 6.5 µM. 1,600 tested, 27% active; in the data active = inhibition above about 29%
Of the large screens only hits and unclear results are named; the others gave an inactive call (follow-up assays come after a bar, where shown); ! = repeats disagree. The list is not random: actives were taken first. Their share in the collection is about 4.3%.

COC(=O)CSc1nnc(-c2ccc(S(=O)(=O)N3CCCCC3)cc2)o1	MC4R antag cAMP 33 | U2OS cAMP counter inactive | MC4R cAMP antag 44
COc1ccc(NC(=S)NNC(=O)COc2ccc(Cl)cc2Cl)cc1	none
CC(C)(C)c1ccc(C(=O)Cn2cnnc2C#N)cc1	none
COc1cccc(OCc2cc(C(=O)N3CCNC(=O)C3Cc3ccccc3)no2)c1 (centres undefined)	none
NS(=O)(=O)c1cccc(NC(=O)COC(=O)CSCc2ccccc2)c1	none
O=C(Cn1ncc(Cl)c(Cl)c1=O)Nc1ccc2c(c1)OCO2	MC4R antag cAMP 37 | U2OS cAMP counter 28 | MC4R cAMP antag 66
C=CCNc1ccc2c(c1)OC[C@H](Cc1ccccc1)NS2(=O)=O	none (no result: MC4R antag cAMP, MC4R ag barr, Beta2AR agonist, HTR2A ag)
CC(C)C1Cc2ccccc2-c2[nH]c(=S)[nH]c(=O)c21 (centres undefined)	MC4R antag cAMP 36 | U2OS cAMP counter 21 | MC4R cAMP antag 48
CCOC(=O)c1cnc2ccc(OCC)cc2c1N(C)Cc1ccccc1	MC4R antag cAMP 30 | U2OS cAMP counter inactive | MC4R cAMP antag 31
COc1cccc(C(=O)NNC(=O)Cc2ccc([N+](=O)[O-])cc2)c1	none
COc1ccc(Oc2c(Cl)cnn(-c3ccc(F)cc3)c2=O)cc1	MC4R antag cAMP 57.6 | U2OS cAMP counter 40.3 | MC4R cAMP antag 72.6
O=C(NC(=S)Nc1cc(S(=O)(=O)N2CCOCC2)ccc1N1CCOCC1)c1ccco1	MC4R antag cAMP 37 | U2OS cAMP counter inactive | MC4R cAMP antag inactive
CN(C(=O)COC(=O)c1cncc(Br)c1)C1CCS(=O)(=O)C1 (centres undefined)	none
CC(=O)Nc1ccc2nc(NC(=O)C(Cl)(Cl)Cl)sc2c1	MC4R antag cAMP 29.1 | U2OS cAMP counter inactive | MC4R cAMP antag inactive
CCc1ccc(C(C(=O)NCc2ccc(F)cc2)N(C(=O)c2csnn2)C2CC2)cc1 (centres undefined)	MC4R antag cAMP 29 | U2OS cAMP counter inactive | MC4R cAMP antag inactive
CCCCn1c(N)c(Sc2ccc(Cl)cc2)c(=O)[nH]c1=O	none
O=C(CSc1nc2ccccc2n1CC(=O)N1CCOCC1)N1CCCC1	none
Cc1ccc(C)c(S(=O)(=O)NCc2ccc(C(=O)N3CCN(c4ccccc4)CC3)cc2)c1	none
COc1ccc(OC)c2c1C(=O)C(Cl)=C(Cl)C2=O	MC4R antag cAMP 32.0, Beta2AR agonist 97.3, TAAR1 antag 70.9 | U2OS cAMP counter 72.7 | MC4R cAMP antag 48.7
O=S(=O)(c1ccc(Br)c2nsnc12)N1CCOCC1	MC4R antag cAMP 30 | U2OS cAMP counter inactive | MC4R cAMP antag inactive
COc1ccc(C(=O)/C=C/C(=O)N(CC(=O)NC2CCCCC2)Cc2cccs2)c(O)c1	MC4R antag cAMP 31.8, Beta2AR agonist 114.8 | U2OS cAMP counter inactive | MC4R cAMP antag inactive
O=C(CNC(=O)c1ccc2c(=O)n3c(nc2c1)CCC3)Nc1ccc(F)c(F)c1	none
COCCCC1CCN(Cc2nc(-c3ccccc3)no2)CC1	MC4R antag cAMP 29.9 | U2OS cAMP counter inactive | MC4R cAMP antag inactive
COc1cc(NC(=O)Nc2nc(C(N)CCc3ccccc3)cs2)cc(OC)c1OC (centres undefined)	none (no result: Beta2AR agonist)
CCC(=O)Nc1ccc(C(=O)Cn2ncc(Cl)c(Cl)c2=O)cc1	MC4R antag cAMP 29 | U2OS cAMP counter 22 | MC4R cAMP antag inactive
CCOC(=O)Nc1cc2c(cc1[N+](=O)[O-])-c1ccccc1C2=O	none
COC(=O)c1cc(CN2CCN(c3ccccc3)CC2)ccc1O	none
CCOC(=O)c1cncc(C#CCO)c1	none
Cc1ccccc1N1C(=O)c2cccc([N+](=O)[O-])c2C1=O	MC4R antag cAMP 32 | U2OS cAMP counter 14 | MC4R cAMP antag inactive
